# Assay results published in ChEMBL document CHEMBL1165950, “Design and synthesis of new potent anticancer pyrazoles with high FLT3 kinase inhibitory selectivity” (Bioorg Med Chem, 2010).
# Tests used:
# Type in all cases: functional
# U-251 = assay: Growth inhibition of human U251 cells after 48 hrs by sulforhodamine B assay; conditions: U-251, 48 h; for CC50: read-out: LC50 (the source's name)
# Method in brief: (§1)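 NCI 60-cell screen, five-dose mode. Cells grown in RPMI 1640 with 5% FBS and 2 mM L-glutamine and plated at 5000-40,000 cells/well according to doubling time. After 24 h preincubation, a Tz plate was TCA-fixed. Five concentrations (10-fold or 1/2 log dilutions) were applied for 48 h at 37 °C. SRB staining read at 515 nm. IC50 taken from [(Ti-Tz)/(C-Tz)]×100 = 50.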
# OVCAR-3 [1] = assay: Cytotoxicity against human OVCAR-3 cells assessed as cell growth at 0.001 uM after 48 hrs by sulforhodamine B assay; conditions: OVCAR-3, 48 h, read-out: Activity
# M14 [2] = assay: Cytotoxicity against human M14 cells assessed as cell growth at 10 uM; conditions: read-out: Activity
# Method in brief: (§2)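 NCI-60 screen: cells grown in RPMI 1640 with 5% FBS and 2 mM L-glutamine, plated at 5000–40,000 cells/well according to doubling time, and preincubated 24 h at 37 °C, 5% CO2. The single 10 µM dose (DMSO stock) was added, then incubated 48 h. Cells were TCA-fixed and stained with 0.4% SRB, read at 515 nm, and growth % calculated against time-zero and control plates.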
# SF-539 = assay: Cytotoxicity against human SF539 cells assessed as cell growth at 10 uM after 48 hrs by sulforhodamine B assay; conditions: SF-539, 48 h, read-out: Activity
# KM12 = assay: Cytotoxicity against human KM12 cells assessed as cell growth at 100 nM after 48 hrs by sulforhodamine B assay; conditions: KM12, 48 h, read-out: Activity
# [3] = Growth inhibition of human NCI60 cells at 10 uM after 48 hrs by sulforhodamine B assay relative to control; conditions: NCI60, 48 h, read-out: GI
# Method in brief: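 Single-dose NCI screen at 10 µM across the 60-line panel, 48 h exposure at 37 °C after a 24 h preincubation. Adherent cells were fixed with cold TCA and stained with 0.4% SRB, and absorbance was read at 515 nm. Inhibition % was taken as 100 minus growth %, and the mean across all lines was reported.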
# HOP-62 = assay: Cytotoxicity against human HOP62 cells assessed as cell growth at 1 uM after 48 hrs by sulforhodamine B assay; conditions: HOP-62, 48 h, read-out: Activity
# 786-0 = assay: Cytotoxicity against human 786-0 cells assessed as cell growth at 1 uM after 48 hrs by sulforhodamine B assay; conditions: 786-0, 48 h, read-out: Activity
# Method in brief: (§3)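 NCI-60 five-dose screen. Cells were grown in RPMI 1640 with 5% FBS and 2 mM L-glutamine, plated at 5000–40,000 cells/well and preincubated for 24 h. Time-zero plates were TCA-fixed. DMSO-solubilized drug was added at five concentrations (10-fold or ½-log serial dilutions) for 48 h at 37 °C, 5% CO2. Cells were TCA-fixed, stained with 0.4% SRB and read at 515 nm. Percent growth used time-zero, control and test absorbances.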
# SNB-19 = assay: Cytotoxicity against human SNB19 cells assessed as cell growth at 1 uM after 48 hrs by sulforhodamine B assay; conditions: SNB-19, 48 h, read-out: Activity
# MOLT-4 [4] = assay: Cytotoxicity against human MOLT4 cells assessed as cell growth at 10 uM after 48 hrs by sulforhodamine B assay; conditions: MOLT-4, 48 h, read-out: Activity
# SK-OV-3 = assay: Cytotoxicity against human SKOV3 cells assessed as cell growth at 0.01 uM after 48 hrs by sulforhodamine B assay; conditions: SK-OV-3, 48 h, read-out: Activity
# M14 [5] = assay: Cytotoxicity against human M14 cells assessed as cell growth at 100 nM after 48 hrs by sulforhodamine B assay; conditions: M14, 48 h, read-out: Activity
# HOP-92 [6] = assay: Cytotoxicity against human HOP92 cells assessed as cell growth at 0.001 uM after 48 hrs by sulforhodamine B assay; conditions: HOP-92, 48 h, read-out: Activity
# ACHN = assay: Cytotoxicity against human ACHN cells assessed as cell growth at 10 uM after 48 hrs by sulforhodamine B assay; conditions: read-out: Activity; method in brief: as §3
# K562 = assay: Growth inhibition of human K562 cells after 48 hrs by sulforhodamine B assay; conditions: K562, 48 h; method in brief: as §1
# MOLT-4 [7] = assay: Growth inhibition of human MOLT4 cells after 48 hrs by sulforhodamine B assay; conditions: MOLT-4, 48 h; method in brief: as §1
# NCI-H460 = assay: Cytotoxicity against human NCI-H460 cells assessed as cell growth at 10 uM; conditions: read-out: Activity; method in brief: as §2
# CCRF-CEM = assay: Growth inhibition of human CCRF-CEM cells after 48 hrs by sulforhodamine B assay
# Method in brief: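 NCI five-dose SRB assay in RPMI 1640 with 5% FBS and 2 mM L-glutamine. Cells were preincubated 24 h, then exposed 48 h at 37 °C to five concentrations (10-fold or half-log serial dilutions from DMSO stocks). TCA fixation, SRB staining, and absorbance at 515 nm followed. IC50 was taken where [(Ti−Tz)/(C−Tz)]×100 = 50, with Tz as time-zero cell density.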
# OVCAR-3 [8] = assay: Growth inhibition of human OVCAR-3 cells after 48 hrs by sulforhodamine B assay; conditions: OVCAR-3, 48 h; for CC50: read-out: LC50 (the source's name); method in brief: as §1
# HCC 2998 = assay: Cytotoxicity against human HCC2998 cells assessed as cell growth at 0.01 uM after 48 hrs by sulforhodamine B assay; conditions: HCC 2998, 48 h, read-out: Activity
# [9] = Cytotoxicity against human […] cells assessed as cell growth at 0.001 uM after 48 hrs by sulforhodamine B assay; conditions: read-out: Activity
# HOP-92 [10] = assay: Growth inhibition of human HOP92 cells after 48 hrs by sulforhodamine B assay; conditions: HOP-92, 48 h; for CC50: read-out: LC50 (the source's name); method in brief: as §1
# NCI-H23 = assay: Cytotoxicity against human NCI-H23 cells assessed as cell growth at 10 uM; conditions: read-out: Activity; method in brief: as §2
# TK-10 = assay: Cytotoxicity against human TK10 cells assessed as cell growth at 100 nM after 48 hrs by sulforhodamine B assay; conditions: TK-10, 48 h, read-out: Activity
# BT-549 = assay: Cytotoxicity against human BT549 cells assessed as cell growth at 1 uM after 48 hrs by sulforhodamine B assay; conditions: BT-549, 48 h, read-out: Activity; method in brief: as §3
# MOLT-4 [11] = assay: Cytotoxicity against human MOLT4 cells assessed as cell growth at 10 uM; conditions: read-out: Activity; method in brief: as §2
# SK-MEL-28 = assay: Cytotoxicity against human SK-MEL-28 cells assessed as cell growth at 10 uM; conditions: read-out: Activity; method in brief: as §2
# SF-268 = assay: Growth inhibition of human SF268 cells after 48 hrs by sulforhodamine B assay; conditions: SF-268, 48 h; for CC50: read-out: LC50 (the source's name); method in brief: as §1
compound,measurement,setting,value
Cc1cc(O)cc(-c2nn(CC#N)cc2-c2ccnc(-c3ccc(Oc4ccccc4)cc3)c2)c1,GI50,U-251,1.61 µM
same,TGI,U-251,2.99 µM
same,CC50,U-251,5.56 µM
same,growth at 0.001 µM,OVCAR-3 [1],92%
same,growth at 10 µM,M14 [2],55.1%
same,growth at 10 µM,SF-539,-85%
same,growth at 0.1 µM,KM12,85%
same,inhibition of growth at 10 µM,[3],46.6%
same,growth at 1 µM,HOP-62,60%
same,growth at 1 µM,786-0,-34%
same,growth at 1 µM,SNB-19,55%
same,growth at 10 µM,MOLT-4 [4],-21%
same,growth at 0.01 µM,SK-OV-3,98%
same,growth at 0.1 µM,M14 [5],94%
same,growth at 0.001 µM,HOP-92 [6],74%
same,growth at 10 µM,ACHN,-91%
same,GI50,K562,4.87 µM
same,LC50 (50% net cell kill),K562,> 100 µM
same,TGI,K562,6.02 µM
same,GI50,MOLT-4 [7],2.03 µM
same,LC50,MOLT-4 [7],> 100 µM
same,TGI,MOLT-4 [7],6.82 µM
same,growth at 10 µM,NCI-H460,61.4%
same,GI50,CCRF-CEM,2.85 µM
same,LC50,CCRF-CEM,> 100 µM
same,TGI,CCRF-CEM,> 100 µM
same,GI50,OVCAR-3 [8],1.88 µM
same,TGI,OVCAR-3 [8],3.95 µM
same,CC50,OVCAR-3 [8],8.29 µM
same,growth at 0.01 µM,HCC 2998,89%
same,growth at 0.001 µM,[9],97%
same,GI50,HOP-92 [10],1.59 µM
same,TGI,HOP-92 [10],5.24 µM
same,CC50,HOP-92 [10],39.5 µM
same,growth at 10 µM,NCI-H23,42.6%
same,growth at 0.1 µM,TK-10,102%
same,growth at 1 µM,BT-549,4%
same,growth at 10 µM,MOLT-4 [11],30%
same,growth at 10 µM,SK-MEL-28,63.3%
same,GI50,SF-268,3.96 µM
same,TGI,SF-268,15.5 µM
same,CC50,SF-268,41.4 µM
Cc1cc(O)cc(-c2nn(CC#N)cc2-c2ccnc(-c3ccc(N(C)C)cc3)c2)c1,GI50,U-251,3.14 µM
same,TGI,U-251,12.9 µM
same,CC50,U-251,61.3 µM
same,growth at 0.001 µM,OVCAR-3 [1],105%
same,growth at 10 µM,M14 [2],6.66%
same,growth at 10 µM,SF-539,-71%
same,growth at 0.1 µM,KM12,66%
same,inhibition of growth at 10 µM,[3],65.3%
same,growth at 1 µM,HOP-62,13%
same,growth at 1 µM,786-0,14%
same,growth at 1 µM,SNB-19,28%
same,growth at 10 µM,MOLT-4 [4],-6%
same,growth at 0.01 µM,SK-OV-3,98%
same,growth at 0.1 µM,M14 [5],82%
same,growth at 0.001 µM,HOP-92 [6],80%
same,growth at 10 µM,ACHN,-30%
same,GI50,K562,2.55 µM
same,LC50 (50% net cell kill),K562,> 100 µM
same,TGI,K562,32.8 µM
same,GI50,MOLT-4 [7],3.17 µM
same,LC50,MOLT-4 [7],> 100 µM
same,TGI,MOLT-4 [7],46 µM
same,growth at 10 µM,NCI-H460,25.6%
same,GI50,CCRF-CEM,3.59 µM
same,LC50,CCRF-CEM,> 100 µM
same,TGI,CCRF-CEM,> 100 µM
same,GI50,OVCAR-3 [8],1.91 µM
same,TGI,OVCAR-3 [8],4.78 µM
same,CC50,OVCAR-3 [8],21.2 µM
same,growth at 0.01 µM,HCC 2998,88%
same,growth at 0.001 µM,[9],96%
same,GI50,HOP-92 [10],3.03 µM
same,TGI,HOP-92 [10],46.8 µM
same,CC50,HOP-92 [10],> 100 µM
same,growth at 10 µM,NCI-H23,35.9%
same,growth at 0.1 µM,TK-10,125%
same,growth at 1 µM,BT-549,4%
same,growth at 10 µM,MOLT-4 [11],28.1%
same,growth at 10 µM,SK-MEL-28,38.1%
same,GI50,SF-268,3.55 µM
same,TGI,SF-268,16.9 µM
same,CC50,SF-268,77.9 µM
COc1cc(C)cc(-c2nn(CC#N)cc2-c2ccnc(-c3ccc(N(C)C)cc3)c2)c1,GI50,U-251,0.415 µM
same,TGI,U-251,5.86 µM
same,CC50,U-251,> 100 µM
same,growth at 0.001 µM,OVCAR-3 [1],106%
same,growth at 10 µM,M14 [2],-10%
same,growth at 10 µM,SF-539,-38%
same,growth at 0.1 µM,KM12,10%
same,inhibition of growth at 10 µM,[3],92.3%
same,growth at 1 µM,HOP-62,5%
same,growth at 1 µM,786-0,-8%
same,growth at 1 µM,SNB-19,19%
same,growth at 10 µM,MOLT-4 [4],1%
same,growth at 0.01 µM,SK-OV-3,102%
same,growth at 0.1 µM,M14 [5],-12%
same,growth at 0.001 µM,HOP-92 [6],102%
same,growth at 10 µM,ACHN,-18%
same,GI50,K562,0.161 µM
same,LC50 (50% net cell kill),K562,> 100 µM
same,TGI,K562,> 100 µM
same,GI50,MOLT-4 [7],0.626 µM
same,LC50,MOLT-4 [7],> 100 µM
same,TGI,MOLT-4 [7],> 100 µM
same,growth at 10 µM,NCI-H460,2.65%
same,GI50,CCRF-CEM,0.454 µM
same,LC50,CCRF-CEM,> 100 µM
same,TGI,CCRF-CEM,> 100 µM
same,GI50,OVCAR-3 [8],0.204 µM
same,TGI,OVCAR-3 [8],0.448 µM
same,growth at 0.01 µM,HCC 2998,107%
same,growth at 0.001 µM,[9],104%
same,GI50,HOP-92 [10],0.557 µM
same,TGI,HOP-92 [10],26.6 µM
same,CC50,HOP-92 [10],> 100 µM
same,growth at 10 µM,NCI-H23,-3.77%
same,growth at 0.1 µM,TK-10,50%
same,growth at 1 µM,BT-549,-10%
same,growth at 10 µM,MOLT-4 [11],16%
same,growth at 10 µM,SK-MEL-28,32.4%
same,GI50,SF-268,0.478 µM
same,TGI,SF-268,8.9 µM
same,CC50,SF-268,> 100 µM
